Reference: ChEMBL document CHEMBL1914423, “New imidazo[2,1-b]thiazole derivatives: synthesis, in vitro anticancer evaluation, and in silico studies” (Eur J Med Chem, 2011)

How the values were obtained:
Format in all cases: functional
[1] = system: NCI-H23; experiment: Anticancer activity against human NCI-H23 cells assessed as cell growth at 10^-5 M after 48 hrs by SRB assay; settings: NCI-H23, 48 h, read-out: Activity
[2] = system: SNB-75; experiment: Anticancer activity against human SNB75 cells assessed as cell growth at 10^-5 M after 48 hrs by SRB assay; settings: SNB-75, 48 h, read-out: Activity
Procedure, shortened: (§1)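 NCI-60 single-dose screen: cells in RPMI 1640 with 5% FBS and 2 mM L-glutamine, plated at 5000–40,000 cells/well by doubling time, and preincubated 24 h at 37 °C. Compound given at one concentration from DMSO stock. Cells TCA-fixed and SRB-stained, absorbance at 515 nm. Percent growth relative to time-zero and untreated controls; inhibition % = 100 − growth %.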

[3] = system: SN12C; experiment: Anticancer activity against human SN12C cells assessed as cell growth at 10^-5 M after 48 hrs by SRB assay; settings: read-out: Activity
[4] = system: CCRF-CEM; experiment: Anticancer activity against human CCRF-CEM cells assessed as cell growth at 10^-5 M after 48 hrs by SRB assay; settings: read-out: Activity
Procedure, shortened: (§2)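 NCI-60 single-dose screen at one concentration. Cells grown in RPMI 1640 with 5% FBS and 2 mM L-glutamine, plated at 5000–40,000 cells/well, and pre-incubated 24 h at 37 °C in 5% CO2 before DMSO-dissolved drug was added. Cells fixed with TCA, SRB-stained, absorbance read at 515 nm. Percent growth calculated against time-zero and untreated control plates.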

[5] = system: UACC-257; experiment: Anticancer activity against human UACC257 cells assessed as cell growth at 10^-5 M after 48 hrs by SRB assay; settings: UACC-257, 48 h, read-out: Activity; procedure, shortened: as §1
[6] = system: OVCAR-8; experiment: Anticancer activity against human OVCAR8 cells assessed as cell growth at 10^-5 M after 48 hrs by SRB assay; settings: OVCAR-8, 48 h, read-out: Activity
[7] = system: RPMI-8226; experiment: Anticancer activity against human RPMI8226 cells assessed as cell growth at 10^-5 M after 48 hrs by SRB assay; settings: RPMI-8226, 48 h, read-out: Activity
[8] = system: HCC 2998; experiment: Anticancer activity against human HCC2998 cells assessed as cell growth at 10^-5 M after 48 hrs by SRB assay; settings: HCC 2998, 48 h, read-out: Activity; procedure, shortened: as §2
[9] = system: SK-MEL-28; experiment: Anticancer activity against human SK-MEL-28 cells assessed as cell growth at 10^-5 M after 48 hrs by SRB assay; settings: SK-MEL-28, 48 h, read-out: Activity
[10] = system: NCI-H460; experiment: Anticancer activity against human NCI-H460 cells assessed as cell growth at 10^-5 M after 48 hrs by SRB assay; settings: NCI-H460, 48 h, read-out: Activity
[11] = system: MDA-MB-435; experiment: Anticancer activity against human MDA-MB-435 cells assessed as cell growth at 10^-5 M after 48 hrs by SRB assay; settings: MDA-MB-435, 48 h, read-out: Activity
[12] = system: HOP-62; experiment: Anticancer activity against human HOP62 cells assessed as cell growth at 10^-5 M after 48 hrs by SRB assay; settings: HOP-62, 48 h, read-out: Activity; procedure, shortened: as §2
[13] = system: HCT-15; experiment: Anticancer activity against human HCT15 cells assessed as cell growth at 10^-5 M after 48 hrs by SRB assay; settings: HCT-15, 48 h, read-out: Activity; procedure, shortened: as §2
[14] = system: RXF 393; experiment: Anticancer activity against human RXF393 cells assessed as cell growth at 10^-5 M after 48 hrs by SRB assay; settings: RXF 393, 48 h, read-out: Activity
[15] = system: SF-539; experiment: Anticancer activity against human SF539 cells assessed as cell growth at 10^-5 M after 48 hrs by SRB assay; settings: SF-539, 48 h, read-out: Activity
[16] = system: KM12; experiment: Anticancer activity against human KM12 cells assessed as cell growth at 10^-5 M after 48 hrs by SRB assay; settings: KM12, 48 h, read-out: Activity; procedure, shortened: as §2
[17] = system: U-251; experiment: Anticancer activity against human U251 cells assessed as cell growth at 10^-5 M after 48 hrs by SRB assay; settings: U-251, 48 h, read-out: Activity; procedure, shortened: as §1
[18] = system: Malme-3M; experiment: Anticancer activity against human MALME-3M cells assessed as cell growth at 10^-5 M after 48 hrs by SRB assay; settings: read-out: Activity; procedure, shortened: as §2
[19] = system: COLO 205; experiment: Anticancer activity against human COLO205 cells assessed as cell growth at 10^-5 M after 48 hrs by SRB assay; settings: COLO 205, 48 h, read-out: Activity; procedure, shortened: as §2
[20] = system: SK-OV-3; experiment: Anticancer activity against human SKOV3 cells assessed as cell growth at 10^-5 M after 48 hrs by SRB assay; settings: SK-OV-3, 48 h, read-out: Activity
[21] = system: IGROV-1; experiment: Anticancer activity against human IGROV1 cells assessed as cell growth at 10^-5 M after 48 hrs by SRB assay; settings: IGROV-1, 48 h, read-out: Activity; procedure, shortened: as §2
[22] = system: A549; experiment: Anticancer activity against human A549 cells assessed as cell growth at 10^-5 M after 48 hrs by SRB assay; settings: A549, 48 h, read-out: Activity; procedure, shortened: as §2
[23] = system: OVCAR-3; experiment: Anticancer activity against human OVCAR3 cells assessed as cell growth at 10^-5 M after 48 hrs by SRB assay; settings: OVCAR-3, 48 h, read-out: Activity
[24] = system: 786-0; experiment: Anticancer activity against human 786-0 cells assessed as cell growth at 10^-5 M after 48 hrs by SRB assay; settings: 786-0, 48 h, read-out: Activity; procedure, shortened: as §2
[25] = system: K562; experiment: Anticancer activity against human K562 cells assessed as cell growth at 10^-5 M after 48 hrs by SRB assay; settings: K562, 48 h, read-out: Activity; procedure, shortened: as §2
[26] = system: NCI/ADR-RES; experiment: Anticancer activity against human NCI/ADR-RES cells assessed as cell growth at 10^-5 M after 48 hrs by SRB assay; settings: read-out: Activity
[27] = system: A498; experiment: Anticancer activity against human A498 cells assessed as cell growth at 10^-5 M after 48 hrs by SRB assay; settings: A498, 48 h, read-out: Activity; procedure, shortened: as §2
[28] = system: DU-145; experiment: Anticancer activity against human DU145 cells assessed as cell growth at 10^-5 M after 48 hrs by SRB assay; settings: DU-145, 48 h, read-out: Activity; procedure, shortened: as §2
[29] = system: NCI-H522; experiment: Anticancer activity against human NCI-H522 cells assessed as cell growth at 10^-5 M after 48 hrs by SRB assay; settings: NCI-H522, 48 h, read-out: Activity

Compound	growth at 10 µM [1]	growth at 10 µM [2]	growth at 10 µM [3]	growth at 10 µM [4]	growth at 10 µM [5]	growth at 10 µM [6]	growth at 10 µM [7]	growth at 10 µM [8]	growth at 10 µM [9]	growth at 10 µM [10]	growth at 10 µM [11]	growth at 10 µM [12]	growth at 10 µM [13]	growth at 10 µM [14]	growth at 10 µM [15]	growth at 10 µM [16]	growth at 10 µM [17]	growth at 10 µM [18]	growth at 10 µM [19]	growth at 10 µM [20]	further results
COc1cccc(-c2nc3sccn3c2-c2ccnc(NCCNC(=O)c3cccc(C(F)(F)F)c3)n2)c1	70.7%	85.3%	65.2%	39.3%	78.4%	40.5%	25.8%	87.1%	75.9%	74.3%	38.8%	99.5%	55.8%	60.5%	88.3%	58.6%	74.5%	50.8%	46.1%	81.1%	growth at 10 µM [21]: 53.4%; growth at 10 µM [22]: 56%; growth at 10 µM [23]: 76%; growth at 10 µM [24]: 76%; growth at 10 µM [25]: 48.1%; growth at 10 µM [26]: 38.4%; growth at 10 µM [27]: 63.5%; growth at 10 µM [28]: 67.7%; growth at 10 µM [29]: 48.8%
COc1cccc(-c2nc3sccn3c2-c2ccnc(NCCNC(=O)c3cc(C(F)(F)F)cc(C(F)(F)F)c3)n2)c1	102%	75.8%	90.8%	69.9%	99.6%	82.4%	50%	90.2%	97.6%	92.2%	83.9%	109%	83.8%	51.2%	88.3%	79.4%	92%	94.1%	93.4%	97%	growth at 10 µM [21]: 81.5%; growth at 10 µM [22]: 81.2%; growth at 10 µM [23]: 90.9%; growth at 10 µM [24]: 75.9%; growth at 10 µM [25]: 83.5%; growth at 10 µM [26]: 72.7%; growth at 10 µM [27]: 95.6%; growth at 10 µM [28]: 94.4%; growth at 10 µM [29]: 78.4%
COc1cccc(-c2nc3sccn3c2-c2ccnc(NCCNC(=O)c3ccc(N4CCOCC4)c(C(F)(F)F)c3)n2)c1	102%	82.5%	91.7%	54.6%	87.7%	62.4%	39%	93.3%	89.5%	77.7%	60.8%	99.4%	66.6%	78.5%	79%	76.2%	87.2%	78.4%	69%	82.8%	growth at 10 µM [21]: 68.6%; growth at 10 µM [22]: 76.2%; growth at 10 µM [23]: 93.8%; growth at 10 µM [24]: 71.5%; growth at 10 µM [25]: 32.6%; growth at 10 µM [26]: 69.6%; growth at 10 µM [27]: 64.6%; growth at 10 µM [28]: 111%; growth at 10 µM [29]: 60.6%
O=C(NCCNc1nccc(-c2c(-c3cccc(O)c3)nc3sccn23)n1)c1cc(C(F)(F)F)cc(C(F)(F)F)c1	119%	87.7%	102%	84.7%	66.5%	102%	91%	129%	61.8%	107%	59.2%	118%	96.6%	107%	113%	103%	105%	27%	59.8%	96.3%	growth at 10 µM [21]: 93%; growth at 10 µM [22]: 92.5%; growth at 10 µM [23]: 108%; growth at 10 µM [24]: 101%; growth at 10 µM [25]: 96.2%; growth at 10 µM [26]: 108%; growth at 10 µM [27]: 112%; growth at 10 µM [28]: 114%; growth at 10 µM [29]: 97.6%
O=C(NCCNc1nccc(-c2c(-c3cccc(O)c3)nc3sccn23)n1)c1ccc(N2CCOCC2)c(C(F)(F)F)c1	85.4%	58%	76%	56.9%	15.8%	72.8%	58.8%	106%	42.8%	66.9%	20.9%	96.7%	80%	57.6%	77.8%	77.5%	82%	-4.27%	43.4%	66.4%	growth at 10 µM [21]: 54.3%; growth at 10 µM [22]: 64.1%; growth at 10 µM [23]: 89.1%; growth at 10 µM [24]: 60.1%; growth at 10 µM [25]: 63%; growth at 10 µM [26]: 95.4%; growth at 10 µM [27]: 47.8%; growth at 10 µM [28]: 94.9%; growth at 10 µM [29]: 74.4%
O=C(NCCNc1nccc(-c2c(-c3cccc(O)c3)nc3sccn23)n1)c1cc(N2CCOCC2)cc(C(F)(F)F)c1	106%	83.2%	89.8%	52.9%	16.7%	78.1%	67%	109%	44.5%	96.2%	34.7%	136%	92%	77.8%	101%	97.3%	105%	3.04%	32.7%	94%	growth at 10 µM [21]: 80.4%; growth at 10 µM [22]: 88.6%; growth at 10 µM [23]: 107%; growth at 10 µM [24]: 86.6%; growth at 10 µM [25]: 70.7%; growth at 10 µM [26]: 103%; growth at 10 µM [27]: 92.8%; growth at 10 µM [28]: 110%; growth at 10 µM [29]: 78.6%
